The term MIC denotes the least concentration at which growth counts as inhibited. A low value points to inhibition by little substance.

The values that follow come from ChEMBL document CHEMBL4028901, “Novel Antitubercular 6-Dialkylaminopyrimidine Carboxamides from Phenotypic Whole-Cell High Throughput Screening of a SoftFocus Library: Structure-Activity Relationship and Target Identification Studies” (J Med Chem, 2017).

Structures are written as SMILES. In brackets after ≈: the same amount, converted by molar mass.

This test relates to Mycobacterium tuberculosis. In words: Antibacterial activity against Mycobacterium bovis BCG grown in 7H9 medium after 6 days by resazurin-based fluorescent method. In kind it is functional. The settings on record: variant bovis BCG, 144 h. The gist of the method: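 M. bovis BCG at 10⁵ CFU/ml in 7H9 with 0.025% tyloxapol and 2% glucose. Compounds tested as 10 two-fold dilutions from 50 μM. Incubated 6 days at 37 °C, then resazurin added for a further 48 h. Endpoint fluorescence read at excitation 530 nm, emission 590 nm.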
A general note: Resazurin is reduced to fluorescent resorufin, in cell work by metabolically active cells.

`CN1CCN(c2ccc(NC(=O)c3cc(N(CCCN)Cc4ccccc4)ncn3)cc2)CC1` registered a minimum inhibitory concentration (MIC) of 18.6 µM (≈ 8.55 µg/mL).
